Test results as given in ChEMBL document CHEMBL4152204, “Discovery of N-hydroxy-3-alkoxybenzamides as direct acid sphingomyelinase inhibitors using a ligand-based pharmacophore model” (Eur J Med Chem, 2018).
The source made the active and inactive calls. The calls are words filed in the database; no cut-off is given here.

system: NIH3T3; test: Cytoprotective activity against UV-induced apoptosis in mouse NIH/3T3 cells assessed as necrotic cells preincubated for 20 hrs followed by UV irradiation for 5 mins and measured after 24 hrs by flow cytometric analysis; format: functional, cell-based
Summary of the method: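 NIH3T3 cells grown in DMEM plus 10% FBS at 37 °C and 5% CO₂, seeded in 6-well plates and left overnight. Inhibitor (0–60 µM, DMSO solvent) added for 20 h. Medium replaced, then UV at peak 315 nm, 0.29 mW/cm² for 5 min. Cells kept with inhibitor 24 h more before flow cytometry by quadrant regions. Untreated, unirradiated cells served as control. Three independent experiments.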

| SMILES | Activity |
| --- | --- |
| CN(C)CCC=C1c2ccccc2CCc2ccccc21 | Dose-dependent effect |

biological target: T1, Sphingomyelin phosphodiesterase (Homo sapiens, UniProt P17405); test: Inhibition of acid sphingomyelinase in human HuH7 cell lysate using NBD-sphingomyelin as substrate after 30 mins by TLC based fluorescence assay
T1 sequence (P17405 whole entry): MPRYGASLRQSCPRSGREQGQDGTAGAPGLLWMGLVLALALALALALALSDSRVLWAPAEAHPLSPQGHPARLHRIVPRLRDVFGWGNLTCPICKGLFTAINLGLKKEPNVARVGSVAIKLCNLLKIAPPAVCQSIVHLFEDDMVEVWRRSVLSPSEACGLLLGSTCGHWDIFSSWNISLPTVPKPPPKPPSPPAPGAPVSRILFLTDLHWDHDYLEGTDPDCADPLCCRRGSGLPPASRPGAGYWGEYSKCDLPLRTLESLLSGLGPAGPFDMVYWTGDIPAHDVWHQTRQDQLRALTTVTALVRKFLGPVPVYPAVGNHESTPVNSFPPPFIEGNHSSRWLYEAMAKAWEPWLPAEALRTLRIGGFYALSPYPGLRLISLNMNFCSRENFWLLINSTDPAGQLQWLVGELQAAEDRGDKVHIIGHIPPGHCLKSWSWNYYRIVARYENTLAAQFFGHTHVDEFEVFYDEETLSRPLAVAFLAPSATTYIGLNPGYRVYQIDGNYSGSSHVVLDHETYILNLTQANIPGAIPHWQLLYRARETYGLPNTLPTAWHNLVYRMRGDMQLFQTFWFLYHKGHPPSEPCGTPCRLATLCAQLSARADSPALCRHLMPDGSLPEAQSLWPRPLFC

| IC50 | SMILES |
| --- | --- |
| 4.89 to 5.07 µM | CCN(CC)C(=O)/C=C/Cc1c(O)c(OC)cc2oc3cc(OC)cc(O)c3c(=O)c12 |
| 0.35 µM | CCCCCCCC(OP(=O)(O)O)OP(=O)(O)O |
| 31.6 µM | CCCCCCCCOC(=O)c1c(CSC(=N)N)n(C)c2cc(Br)c(OC(C)=O)cc12 |
| 7.78 µM | COc1ccc(C(=O)NO)cc1OCc1ccc(Br)cc1 |
| 17.4 µM | CCCCCCCCOc1cccc(C(=O)NO)c1 |
| 19.4 µM | O=C(NO)c1cccc(OCc2ccc(Br)cc2)c1 |
| 14.1 µM | COc1ccc(/C=N/NC(=O)c2[nH]c3ccc(Cl)cc3c2-c2ccccc2)c(C(=O)O)c1OC |
| 4.89 to 5.07 µM | CCNC(=O)/C=C/Cc1c(O)c(OC)cc2oc3cc(OC)cc(O)c3c(=O)c12 |
| 85.2 µM | CCCCCCCCCCOc1cc(C(=O)NCC(C)O)ccc1OC (stereo not drawn) |
| 19.2 µM | COc1c(O)cc2oc3cc(O)c(CC=C(C)C)c(O)c3c(=O)c2c1C/C=C(\C)CCC=C(C)C [COWANIN] |
| 22.4 µM | Cc1c(C(=O)Nc2cccc(C(F)(F)F)c2)oc2ccc(S(=O)(=O)N3CCOCC3)cc12 |
| 0.44 µM | CCCCCCCCCCCCS(=O)(=O)O[C@H]1OC(O)[C@H](OP(=O)(O)O)[C@@H](O)[C@@H]1OP(=O)(O)O (stereo partly drawn) |
| 52.9 µM | N#Cc1ccc(COc2cccc(C(=O)NO)c2)cc1 |
| 25.1 µM | CC1=C(C(=O)Nc2ccccc2)C(c2ccc(Cl)cc2)n2c(s/c(=C/c3cccc(OCC(=O)O)c3)c2=O)=N1 (stereo not drawn) |
| 60.4 µM | O=C(NO)c1cccc(OCc2ccccc2)c1 |
| 24.3 µM | O=c1cc(-c2ccc3c(c2)OCCCO3)oc2c1ccc1ccccc12 |
| 31.6 µM | CC(C)N1C(=N)/C(=C\c2nc(=O)c3ccccc3[nH]2)c2ccccc21 |

| IC50 | SMILES |
| --- | --- |
| 20 µM | Cc1cc2[nH]c(=O)c(=O)[nH]c2cc1S(=O)(=O)N1CCN(c2cccc(Cl)c2)CC1 |
| 24.7 µM | COc1c(O)cc2oc3cc(O)c(CC=C(C)C)c(O)c3c(=O)c2c1CC=C(C)C [MANGOSTIN] |
| 17.4 µM | CCCCCCCCCCOc1cc(C(=O)NO)ccc1O |
| 26.7 µM | O=P(O)(O)O[C@H]1[C@H](O)[C@@H](OP(=O)(O)O)[C@H](O)[C@@H](OP(=O)(O)O)[C@H]1O |
| 68.7 µM | CCCCCCCC1Cc2cc(O)c(C(=O)O)c(O)c2C(C)O1 (stereo not drawn) |
| 20 µM | Cc1cc2[nH]c(=O)c(=O)[nH]c2cc1S(=O)(=O)N1CCN(c2cccc(C(F)(F)F)c2)CC1 |
| 18.6 µM | CCCCCCCCCCCCOc1cc(C(=O)NO)ccc1OC |
| 28.2 µM | COc1cc(/C=C2/SC(=S)N(Nc3ncc(C(F)(F)F)cc3Cl)C2=O)cc(OC)c1OC |
| 2.34 µM | CCCCCCCCS(=O)(=O)OC[C@H]1OC(O)[C@H](OP(=O)(O)O)[C@@H](O)[C@@H]1OP(=O)(O)O (stereo partly drawn) |
| 0.3 µM | CCCCCCCCCC(OP(=O)(O)O)OP(=O)(O)O |
| 3.5 µM | CCOc1ccc2oc(-c3cc(Br)cc4c3OCOC4)c(N)c(=O)c2c1 |
| 1.42 µM | CCCCCCCCCCOc1cccc(C(=O)NO)c1 |
| 10.5 µM | COc1ccc(C(=O)NO)cc1OCc1ccccc1 |
| 16.1 µM | CCCCCCCCOc1cc(C(=O)NO)ccc1OC |
| 39.8 µM | CCCCc1oc2ccccc2c1C(=O)c1cc(I)c(OCCN(CC)CC)cc1I |
| 71 µM | CCCCCCCCCCOc1cc(C(=O)NCCO)ccc1OC |
| 42.7 µM | COc1ccc(COc2cccc(C(=O)NO)c2)cc1 |

| SMILES | IC50 |
| --- | --- |
| O=C(c1cc(-c2ccccc2)n(-c2ccc(Cl)cc2Cl)n1)N1CCOCC1 | 28.2 µM |

biological target: T2, Sphingomyelin phosphodiesterase 2 (Homo sapiens) (UniProt O60906); test: Inhibition of neutral sphingomyelinase (unknown origin) assessed as reduction in NBD-ceramide release at 100 uM by TLC based fluorescence assay
T2 sequence (whole entry): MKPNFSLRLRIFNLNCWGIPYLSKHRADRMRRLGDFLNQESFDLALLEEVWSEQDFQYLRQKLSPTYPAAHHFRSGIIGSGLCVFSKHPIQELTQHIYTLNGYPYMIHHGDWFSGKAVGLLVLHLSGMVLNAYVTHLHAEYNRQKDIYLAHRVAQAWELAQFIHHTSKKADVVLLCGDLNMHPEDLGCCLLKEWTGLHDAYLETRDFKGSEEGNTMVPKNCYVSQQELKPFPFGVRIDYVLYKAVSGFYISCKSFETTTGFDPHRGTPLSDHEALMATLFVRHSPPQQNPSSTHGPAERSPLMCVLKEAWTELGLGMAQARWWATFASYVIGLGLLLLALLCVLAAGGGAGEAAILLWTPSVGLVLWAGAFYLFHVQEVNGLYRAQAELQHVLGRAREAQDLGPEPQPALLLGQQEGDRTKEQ

| inhibition | SMILES |
| --- | --- |
| inactive | CCCCCCCCCCOc1cccc(C(=O)NO)c1 |

biological target: T3, Sphingomyelin phosphodiesterase (Bos taurus, UniProt Q0VD19); test: Inhibition of bovine brain-derived acidic sphingomyelinase
T3 sequence (Q0VD19 whole entry): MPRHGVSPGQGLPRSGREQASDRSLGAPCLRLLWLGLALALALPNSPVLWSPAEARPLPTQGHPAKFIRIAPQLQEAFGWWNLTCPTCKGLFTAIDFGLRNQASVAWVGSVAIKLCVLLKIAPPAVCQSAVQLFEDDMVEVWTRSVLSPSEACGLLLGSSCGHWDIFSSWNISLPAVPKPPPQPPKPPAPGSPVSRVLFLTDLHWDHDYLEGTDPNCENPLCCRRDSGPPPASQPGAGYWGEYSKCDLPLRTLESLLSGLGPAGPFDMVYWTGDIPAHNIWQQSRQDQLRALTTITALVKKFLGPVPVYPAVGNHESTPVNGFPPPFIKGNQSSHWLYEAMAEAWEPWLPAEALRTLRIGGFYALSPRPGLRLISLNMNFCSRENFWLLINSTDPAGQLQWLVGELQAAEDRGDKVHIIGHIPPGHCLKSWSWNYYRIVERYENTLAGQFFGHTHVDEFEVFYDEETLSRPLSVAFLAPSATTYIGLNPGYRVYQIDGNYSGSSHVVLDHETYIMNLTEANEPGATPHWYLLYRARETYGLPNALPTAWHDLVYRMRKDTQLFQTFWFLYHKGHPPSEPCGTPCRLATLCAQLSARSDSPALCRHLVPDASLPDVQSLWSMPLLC

| IC50 | SMILES |
| --- | --- |
| 14.1 µM | COc1c(O)cc2oc3cc(O)c(CC=C(C)C)c(O)c3c(=O)c2c1CC=C(C)C [MANGOSTIN] |
